Measured values published in ChEMBL document CHEMBL1153004, “Bis-14-membered ring diketal diamines: synthesis and evaluation of their anti-HIV and anti-tumoral activities” (Eur J Med Chem, 2009).

What was measured:
[1] = tested on: Human immunodeficiency virus 1; assay: Antiviral activity against HIV1 3B in human MT4 cells assessed as inhibition of viral replication; type: functional, organism-based; conditions: Human immunodeficiency virus 1, 3B
Procedure, shortened: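 MT-4 cells in RPMI 1640 with 10% FCS at 37 °C, 5% CO2, infected with HIV-1 IIIB at 5 TCID50. After 30 min adsorption, cells were washed and resuspended at 10^5 cells/mL with serial compound dilutions. Inhibition of virus-induced cytopathogenicity was read after 5 days. IC50 came from a median-effect plot; mean of 2 experiments.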

[2] = Cytotoxicity against human MT4 cells by MTT assay; type: cell-based
Procedure, shortened: (§1)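 Uninfected cells were incubated in parallel with a range of compound concentrations. Viability was read by MTT reduction to formazan, OD 540 nm. CC50 was calculated with the same median-effect program used for IC50. Mean of 2 separate experiments.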

[3] = tested on: Human immunodeficiency virus 1; assay: Antiviral activity against HIV1 LAI in human CEM-SS cells assessed as inhibition of viral replication; type: functional, organism-based; conditions: Human immunodeficiency virus 1, LAI
Procedure, shortened: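 CEM-SS cells in RPMI 1640 with 10% FCS at 37 °C, 5% CO2, infected with HIV-1 LAI at 20 TCID50. After 30 min adsorption, cells were washed and resuspended at 10^5 cells/mL with serial compound dilutions. After 5 days, reverse transcriptase activity of released virus particles was measured. IC50 came from a median-effect plot; mean of 2 experiments.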

[4] = Cytotoxicity against human CEM-SS cells by MTT assay; type: cell-based; procedure, shortened: as §1
KB [5] = assay: Antiproliferative activity against human KB cells at 10 uM after 3 hrs by MTS assay; type: functional
Procedure, shortened: (§2)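 Medium was DMEM-Glutamax for KB and HepG2 and RPMI 1640 for the other lines, each with 10% FCS, at 37 °C, 5% CO2. Cells were seeded at 500–800 per well and left to adhere for 24 h. Compounds in DMSO were added at 10^-5 M final, with 3 h exposure. Readout was MTS absorbance versus control wells after blank subtraction; triplicate.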

SF-268 = assay: Antiproliferative activity against human SF268 cells at 10 uM after 3 hrs by MTS assay; type: functional; conditions: SF-268, 3 h; procedure, shortened: as §2
HL-60 [6] = assay: Antiproliferative activity against human HL60 cells at 10 uM after 3 hrs by MTS assay; type: functional; conditions: HL-60, 3 h; procedure, shortened: as §2
MCF7 [7] = assay: Antiproliferative activity against human MCF7 cells at 10 uM after 3 hrs by MTS assay; type: functional; conditions: MCF7, 3 h; procedure, shortened: as §2
MCF7 [8] = assay: Antiproliferative activity against human multidrug-resistant MCF7 cells at 10 uM after 3 hrs by MTS assay; type: functional; conditions: MCF7, 3 h; procedure, shortened: as §2
HCT-116 [9] = assay: Antiproliferative activity against human HCT116 cells at 10 uM after 3 hrs by MTS assay; type: functional; conditions: HCT-116, 3 h; procedure, shortened: as §2
A549 = assay: Antiproliferative activity against human A549 cells at 10 uM after 3 hrs by MTS assay; type: functional; conditions: A549, 3 h; procedure, shortened: as §2
PC-3 [10] = assay: Antiproliferative activity against human PC3 cells at 10 uM after 3 hrs by MTS assay; type: functional; conditions: PC-3, 3 h; procedure, shortened: as §2
SK-OV-3 = assay: Antiproliferative activity against human SKOV3 cells at 10 uM after 3 hrs by MTS assay; type: functional; conditions: SK-OV-3, 3 h; procedure, shortened: as §2
HepG2 = assay: Antiproliferative activity against human HepG2 cells at 10 uM after 3 hrs by MTS assay; type: functional; conditions: HepG2, 3 h; procedure, shortened: as §2
KB [11] = assay: Cytotoxicity against human KB cells after 3 hrs by MTS assay; type: functional, cell-based; procedure, shortened: as §2
HL-60 [12] = assay: Cytotoxicity against human HL60 cells after 3 hrs by MTS assay; type: functional, cell-based; conditions: HL-60, 3 h; procedure, shortened: as §2
MCF7 [13] = assay: Cytotoxicity against human MCF7 cells after 3 hrs by MTS assay; type: functional, cell-based; conditions: MCF7, 3 h; procedure, shortened: as §2
HCT-116 [14] = assay: Cytotoxicity against human HCT116 cells after 3 hrs by MTS assay; type: functional, cell-based; conditions: HCT-116, 3 h; procedure, shortened: as §2
PC-3 [15] = assay: Cytotoxicity against human PC3 cells after 3 hrs by MTS assay; type: functional, cell-based; conditions: PC-3, 3 h; procedure, shortened: as §2

| IC50 [1] [µM] | IC50 [3] [µM] | Structure (SMILES) | CC50 [2] [µM] | CC50 [4] [µM] | inhibition at 10 µM (KB [5]) [%] | inhibition at 10 µM (SF-268) [%] | inhibition at 10 µM (HL-60 [6]) [%] | inhibition at 10 µM (MCF7 [7]) [%] | inhibition at 10 µM (MCF7 [8]) [%] | inhibition at 10 µM (HCT-116 [9]) [%] | inhibition at 10 µM (A549) [%] | inhibition at 10 µM (PC-3 [10]) [%] | inhibition at 10 µM (SK-OV-3) [%] | inhibition at 10 µM (HepG2) [%] | IC50 (KB [11]) [µM] | IC50 (HL-60 [12]) [µM] | IC50 (MCF7 [13]) [µM] | IC50 (HCT-116 [14]) [µM] | IC50 (PC-3 [15]) [µM] |
| --- | --- | --- | --- | --- | --- | --- | --- | --- | --- | --- | --- | --- | --- | --- | --- | --- | --- | --- | --- |
| > 7.8 | 8.65 | CO[C@H]1CC(=O)N[C@H](c2ccccc2)CO[C@H](OC)CCN(Cc2ccc(CN3CC[C@@H](OC)OC[C@@H](c4ccccc4)NC(=O)C[C@H](OC)OC[C@H]3c3ccccc3)cc2)[C@H](c2ccccc2)CO1 | 7.8 | > 10 | 47 | 27 | 54 | 45 | 14 | 47 | 33 | 51 | 38 | 27 | 10 | 10 | 10 | 10 | 10 |
| 0.41 | 0.32 | c1cc(CN2CCCNCCNCCCNCC2)ccc1CN1CCCNCCNCCCNCC1 [PLERIXAFOR] | 6.5 | > 5 | – | – | – | – | – | – | – | – | – | – | – | – | – | – | – |
| > 10 | > 10 | CO[C@@H]1CCN(Cc2ccc(CN3CC[C@@H](OC)OC[C@@H](c4ccccc4)NC(=O)C[C@@H](OC)OC[C@H]3c3ccccc3)cc2)[C@H](c2ccccc2)CO[C@H](OC)CC(=O)N[C@H](c2ccccc2)CO1 | > 10 | > 10 | 12 | 14 | 31 | 25 | 8 | 21 | 17 | 15 | 18 | 0 | – | – | – | – | – |
| > 100 | > 100 | CO[C@H]1CCN(Cc2ccc(CN3CCO[C@H](OC)CC(=O)NCCO[C@@H](OC)CC3)cc2)CCO[C@H](OC)CC(=O)NCCO1 (relative stereo) | > 100 | > 100 | 0 | 0 | 10 | 13 | 2 | 7 | 0 | 0 | 0 | 4 | – | – | – | – | – |
